ChEMBL document CHEMBL4190269, “Design, synthesis and biological evaluation of novel 6-substituted pyrrolo [3,2-d] pyrimidine analogues as antifolate antitumor agents” (2017)
Calls of active or inactive are those of the source. The rule behind the calls is not given here.

Tests used:
HL-60 [1] = test: Antiproliferative activity against human HL60 cells after 48 hrs by MTS assay; format: functional; details: HL-60, 48 h
In short: (§1)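 Cells in RPMI-1640 or DMEM with 10% FBS, 37 °C, 5% CO2. Exponentially growing cells seeded at 5 × 10^3 per well and grown 12 h. Compounds added at 10 nM to 100 μM for 48 h. MTS reagent added for 3 h, then OD read at 490 nm. 0.1% DMSO as control. Mean viability from three independent experiments.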

A549 [2] = test: Antiproliferative activity against human A549 cells after 48 hrs by MTS assay; format: functional; details: A549, 48 h; in short: as §1
NCI-H1299 = test: Antiproliferative activity against human NCI-H1299 cells after 48 hrs by MTS assay; format: functional; details: NCI-H1299, 48 h; in short: as §1
HeLa = test: Antiproliferative activity against human HeLa cells after 48 hrs by MTS assay; format: functional; in short: as §1
HCT-116 = test: Antiproliferative activity against human HCT116 cells after 48 hrs by MTS assay; format: functional; details: HCT-116, 48 h
HT-29 = test: Antiproliferative activity against human HT-29 cells after 48 hrs by MTS assay; format: functional; details: HT-29, 48 h; in short: as §1
A549 [3] = test: Cell cycle arrest in human A549 cells assessed as accumulation at G1 phase at 1 uM after 72 hrs by propidium iodide staining based flow cytometry (reference value: 40.9%); format: functional
In short: (§2)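 A549 cells treated 72 h in RPMI1640 with 10% dFBS and 2 nM LCV. Washed twice in ice-cold PBS and fixed in 70% ethanol at 4 °C overnight. Stained ≥20 min at room temperature in the dark with 50 μg/mL PI and 100 μg/mL RNase. Phase percentages from 1 × 10^4 cells by flow cytometry. DMSO-treated cells as reference.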

A549 [4] = test: Cell cycle arrest in human A549 cells assessed as accumulation at S phase at 1 uM after 72 hrs by propidium iodide staining based flow cytometry (reference value: 51.3%); format: functional; in short: as §2
A549 [5] = test: Cell cycle arrest in human A549 cells assessed as accumulation at G2 phase at 1 uM after 72 hrs by propidium iodide staining based flow cytometry (reference value: 7.8%); format: functional; in short: as §2
A549 [6] = test: Inhibition of colony formation in human A549 cells at 20 uM treated for 48 hrs followed by compound washout measured after 8 days by Giemsa staining based assay; format: functional, cell-based
In short: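 About 100 A549 cells per well plated and kept 24 h in RPMI with 10% dFBS and 2 nM LCV at 37 °C, 5% CO2. Compound at 0-20 μM added for 48 h, then medium replaced with drug-free medium for 8 days. Colonies fixed in methanol 30 min, Giemsa-stained 30 min, then counted.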

[7] = target: T1, Dihydrofolate reductase (Homo sapiens) (UniProt P00374); test: Inhibition of recombinant human DHFR at 100 uM using dihydrofolate as substrate in presence of NADPH by spectrophotometric method relative to control
T1 sequence (whole entry): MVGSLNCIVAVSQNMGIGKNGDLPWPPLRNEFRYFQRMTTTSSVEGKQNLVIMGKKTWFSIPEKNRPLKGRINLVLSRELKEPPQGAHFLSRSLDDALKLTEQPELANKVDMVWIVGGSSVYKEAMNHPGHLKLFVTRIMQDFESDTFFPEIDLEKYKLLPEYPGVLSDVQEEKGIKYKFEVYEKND
In short: (§3)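 Recombinant human DHFR assayed with 0.1 mM dihydrofolate, 0.3 mM NADPH and 100 mM KCl, pH 7.5, 32 °C. Reaction started by adding enzyme and followed as OD change at 340 nm. Percent inhibition recorded at 1, 10 and 100 μM.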

[8] = target: T1, Dihydrofolate reductase (Homo sapiens); test: Inhibition of recombinant human DHFR at 1 to 10 uM using dihydrofolate as substrate in presence of NADPH by spectrophotometric method; in short: as §3
HL-60 [9] = test: Antiproliferative activity against human HL60 cells up to 1000 uM after 48 hrs in presence of excess of adenosine and AICA by MTS assay; format: functional, cell-based
HL-60 [10] = test: Antiproliferative activity against human HL60 cells up to 1000 uM after 48 hrs in presence of excess of thymidine by MTS assay; format: functional, cell-based
A549 [11] = test: Cell cycle arrest in human A549 cells assessed as accumulation at G1 phase at 10 uM after 72 hrs by propidium iodide staining based flow cytometry (reference value: 40.9%); format: functional; in short: as §2
A549 [12] = test: Cell cycle arrest in human A549 cells assessed as accumulation at S phase at 10 uM after 72 hrs by propidium iodide staining based flow cytometry (reference value: 51.3%); format: functional; in short: as §2
A549 [13] = test: Cell cycle arrest in human A549 cells assessed as accumulation at G2 phase at 10 uM after 72 hrs by propidium iodide staining based flow cytometry (reference value: 7.8%); format: functional; in short: as §2
A549 [14] = test: Induction of apoptosis in human A549 cells assessed as necrotic cells at 1 uM after 72 hrs by Annexin V-FITC/propidium iodide staining based flow cytometry (reference value: 3.58%); format: functional
In short: (§4)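 A549 cells exposed 72 h in RPMI with 10% dFBS and 2 nM LCV, with an untreated control. Harvested by trypsinization and washed twice in cold PBS. Stained with annexin V-FITC/PI and ≥1 × 10^4 cells analyzed by flow cytometry. Quadrants: LR early apoptosis, UR late apoptosis/necrosis, UL dead, LL viable.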

A549 [15] = test: Induction of apoptosis in human A549 cells assessed as late apoptotic cells at 1 uM after 72 hrs by Annexin V-FITC/propidium iodide staining based flow cytometry (reference value: 1.24%); format: functional; in short: as §4
A549 [16] = test: Induction of apoptosis in human A549 cells assessed as live cells at 1 uM after 72 hrs by Annexin V-FITC/propidium iodide staining based flow cytometry (reference value: 94.86%); format: functional; in short: as §4
A549 [17] = test: Induction of apoptosis in human A549 cells assessed as early apoptotic cells at 1 uM after 72 hrs by Annexin V-FITC/propidium iodide staining based flow cytometry (reference value: 0.32%); format: functional; in short: as §4
A549 [18] = test: Induction of apoptosis in human A549 cells assessed as necrotic cells at 10 uM after 72 hrs by Annexin V-FITC/propidium iodide staining based flow cytometry (reference value: 3.58%); format: functional; in short: as §4
A549 [19] = test: Induction of apoptosis in human A549 cells assessed as late apoptotic cells at 10 uM after 72 hrs by Annexin V-FITC/propidium iodide staining based flow cytometry (reference value: 1.24%); format: functional; in short: as §4
A549 [20] = test: Induction of apoptosis in human A549 cells assessed as live cells at 10 uM after 72 hrs by Annexin V-FITC/propidium iodide staining based flow cytometry (reference value: 94.86%); format: functional; in short: as §4
A549 [21] = test: Induction of apoptosis in human A549 cells assessed as early apoptotic cells at 10 uM after 72 hrs by Annexin V-FITC/propidium iodide staining based flow cytometry (reference value: 0.32%); format: functional; in short: as §4

GI50 (HL-60 [1])	GI50 (A549 [2])	GI50 (NCI-H1299)	GI50 (HeLa)	GI50 (HCT-116)	GI50 (HT-29)	Compound	further results
> 100 µM	> 100 µM	> 100 µM	> 100 µM	> 100 µM	> 100 µM	C#CCN(Cc1cc2nc(N)[nH]c(=O)c2[nH]1)c1ccc(C(=O)N[C@@H](CCC(=O)O)C(=O)O)cc1	–
> 100 µM	> 100 µM	> 100 µM	> 100 µM	> 100 µM	> 100 µM	CCN(Cc1cc2nc(N)[nH]c(=O)c2[nH]1)c1ccc(C(=O)N[C@@H](CCC(=O)O)C(=O)O)cc1	–
> 100 µM	> 100 µM	> 100 µM	> 100 µM	> 100 µM	> 100 µM	CN(Cc1cc2nc(N)[nH]c(=O)c2[nH]1)c1ccc(C(=O)N[C@@H](CCC(=O)O)C(=O)O)cc1	–
54.2 µM	> 100 µM	> 100 µM	> 100 µM	> 100 µM	> 100 µM	Nc1nc2c(I)c(CNc3ccc(C(=O)N[C@@H](CCC(=O)O)C(=O)O)cc3)[nH]c2c(=O)[nH]1	–
40.1 µM	83 µM	> 100 µM	> 100 µM	> 100 µM	> 100 µM	Nc1nc2c(Br)c(CNc3ccc(C(=O)N[C@@H](CCC(=O)O)C(=O)O)cc3)[nH]c2c(=O)[nH]1	–
0.038 µM	0.014 µM	0.072 µM	> 100 µM	0.13 µM	> 100 µM	CN(Cc1cnc2nc(N)nc(N)c2n1)c1ccc(C(=O)N[C@@H](CCC(=O)O)C(=O)O)cc1 [METHOTREXATE]	Activity (A549 [3]): 62%; Activity (A549 [4]): 38%; Activity (A549 [5]): 0%
47.4 µM	79 µM	73.1 µM	85.1 µM	> 100 µM	> 100 µM	Nc1nc2cc(CNc3ccc(C(=O)N[C@@H](CCC(=O)O)C(=O)O)cc3)[nH]c2c(=O)[nH]1	–
15.5 µM	57.3 µM	68.4 µM	82.7 µM	> 100 µM	98.5 µM	C=CCn1c(CNc2ccc(C(=O)N[C@@H](CCC(=O)O)C(=O)O)cc2)cc2nc(N)[nH]c(=O)c21	–
8.92 µM	0.73 µM	1.72 µM	73.1 µM	54.6 µM	99.1 µM	Nc1nc2cc(CCc3ccc(C(=O)N[C@@H](CCC(=O)O)C(=O)O)cc3)[nH]c2c(=O)[nH]1	inhibition (A549 [6]): Active; inhibition [7]: 66.7%; inhibition [8]: Active; Activity (HL-60 [9]): Active; Activity (HL-60 [10]): Active; Activity (A549 [3]): 33.7%; Activity (A549 [4]): 51.3%; Activity (A549 [5]): 15%; Activity (A549 [11]): 35%; Activity (A549 [12]): 45.6%; Activity (A549 [13]): 19.4%; Activity (A549 [14]): 4.46%; Activity (A549 [15]): 1.07%; Activity (A549 [16]): 94.08%; Activity (A549 [17]): 0.39%; Activity (A549 [18]): 3.56%; Activity (A549 [19]): 3.21%; Activity (A549 [20]): 88.02%; Activity (A549 [21]): 4.4%
13.5 µM	46 µM	51.3 µM	94.4 µM	> 100 µM	> 100 µM	Cn1c(CNc2ccc(C(=O)N[C@@H](CCC(=O)O)C(=O)O)cc2)cc2nc(N)[nH]c(=O)c21	–
